Only some compounds are listed: those with a hit (about 3.7% of all), similar ones and a draw of the others.
KCNQ1 act = potentiators or activators of human KCNQ1 potassium channel. CHO-K1 KCNQ1, thallium flux FluxOR fluorescence; stronger effect = higher value. B-score at 10 µM. AID 2648. P51787. 310,000 tested, 0.35% active;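 active = fluorescence ratio B-score, a plate-corrected score, at least three library SD, with initial intensity B-score within 5 SD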
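Assay system: CHO-K1 cells stably expressing KCNQ1. Medium: assay buffer for compound exposure, DMSO matched across wells. Timing: 37 °C overnight plating, 90-min dark dye load, 20-min compound pretreatment. Signal: kinetic FluxOR fluorescence, 10 s baseline plus 110 s post-stimulus.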
KCNK9 block = human KCNK9 channel inhibition. Q9NPC2. HEK293 KCNK9, FluxOR thallium flux fluorescence; stronger effect = lower value. B-score at 10 µM. 310,000 tested, 1.2% active;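 active = ratio B-score over 3 SD below the library mean, with starting fluorescence within 5 SD of its mean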;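 note: negative B-score means less thallium flux so channel inhibition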
hERG rescue = compounds protecting human hERG from proarrhythmic drug block; Q12809; CHO-hERG, FluxOR thallium flux, dofetilide IC70 present; activation (rescue from dofetilide block), less the hit threshold, % at 10 µM; 310,000 tested, 0.51% active;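 active = activation above the mean of controls blocked by dofetilide plus 5 SD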;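 note: thallium influx through hERG after potassium depolarization seen as dye fluorescence rise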
KCNK3 inh = human KCNK3 channel inhibition, primary screen; CHO-KCNK3 thallium flux, FluxOR fluorescence; stronger effect = lower value; B-score at 10 µM; O14649; AID 602410; 340,000 tested, 0.84% active;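 active = B-score under library mean minus 4 SD, starting fluorescence ratio at most library mean plus 5 SD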;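 note: more negative B-score means stronger inhibition of thallium flux through KCNK3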
Target sequence (O14649 whole entry, looked up): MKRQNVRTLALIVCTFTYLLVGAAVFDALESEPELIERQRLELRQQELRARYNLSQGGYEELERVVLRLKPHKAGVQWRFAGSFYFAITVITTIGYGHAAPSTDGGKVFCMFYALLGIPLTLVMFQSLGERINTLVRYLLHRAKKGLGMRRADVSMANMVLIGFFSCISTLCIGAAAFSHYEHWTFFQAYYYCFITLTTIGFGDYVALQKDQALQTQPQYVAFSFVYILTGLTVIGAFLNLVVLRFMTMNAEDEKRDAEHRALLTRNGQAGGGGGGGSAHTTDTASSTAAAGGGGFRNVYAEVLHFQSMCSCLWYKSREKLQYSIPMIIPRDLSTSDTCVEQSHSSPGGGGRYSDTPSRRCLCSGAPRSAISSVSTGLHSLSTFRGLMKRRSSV
KCNQ1 block = inhibitors of human KCNQ1 potassium channel; CHO-K1 KCNQ1, FluxOR thallium flux fluorescence; stronger effect = higher value; 310,000 tested, 1.3% active; B-score at 10 µM;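 active = compounds whose thallium flux B-score, printed positive for inhibition, exceeds three library SD while starting fluorescence stays within three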;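 note: channel opened by potassium depolarization with thallium stimulus after 20 min compound exposure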
Kir21 inh = inhibitors of mouse Kir2.1 inward-rectifier potassium channel; P35561; HEK293-Kir2.1, FluxOR thallium flux fluorescence; stronger effect = lower value; B-score at 10 µM; 310,000 tested, 0.85% active; AID 1672;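 active = fluorescence ratio B-score at or below minus 3 SD of library scores, with starting-brightness B-score within 2 SD, cut at about -4.2 in these data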;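 note: channel flux triggered by added potassium and thallium sulfate stimulus; B-score of peak minus minimum fluorescence over baseline after thallium stimulus; more negative B-score means stronger Kir2.1 block with less thallium influx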
* hit, by the source's call; i = inactive; / = no result shown.

SMILES | KCNQ1 act | KCNK9 block | hERG rescue | KCNK3 inh | KCNQ1 block | Kir21 inh
CCOC(=O)C1=C(C)NC(C)=C(C(=O)OCC)C1/C=C/c1ccccc1 | i | i | -16 | i | i | -0.53
CCCCN1CC(=O)N2[C@@H]3c4cc(OC)ccc4OC[C@@H]3[C@H](C(=O)OCC)[C@]2(C)C1=O | / | / | / | i | / | /
CCN(CC)c1ccc(/C=C/C(=O)c2cccnc2)cc1 | i | i | -11 | i | i | -1.2
CC1=CCC2C(=O)N(c3ccc(OC(=O)c4ccco4)cc3)C(=O)C2C1 (stereo unspecified) | i | i | -12 | i | i | -7.9*
CCCOc1ccc(C(=O)N2CCN(Cc3ccc4c(c3)OCO4)CC2)cc1 | i | i | -10 | i | i | -0.34
Clc1cc(Cl)c(OCc2nc(-c3ccccn3)no2)cc1Cl | i | i | -7 | i | i | -0.05
O=c1oc2cc(Cl)ccc2n1CSc1nc2ccccc2s1 | i | -6.6* | -8 | i | i | 1.8
CC(c1ccccc1)n1c(-c2cccs2)nc2c(c(=O)c3ccccc3n2C)c1=O (stereo unspecified) | i | -8.1* | -5 | i | i | -0.31
O=C(Nc1cccnc1)c1c(F)c(F)c(F)c(F)c1F | i | i | -2 | i | i | 2.1
CC(=O)N[C@@H](Cc1c[nH]c2ccccc12)C(=O)OCC(=O)Nc1cc(C)on1 | / | / | / | i | / | /
CCN1CCN(c2ccc(S(=O)(=O)N3CCOCC3)cc2NC(=O)CC(NC(C)=O)c2ccccc2)CC1 (stereo unspecified) | / | / | / | i | / | /
CC(OC(=O)/C(C#N)=C/c1ccc(N(C)C)cc1)C(=O)N(C)c1ccccc1 (stereo unspecified) | i | i | -16 | i | 8* | -2.2
CN(C)C(=O)C(=O)c1cccn1-c1cccc(Cl)c1C#N | i | i | -10 | i | i | -0.51
CCN1CCN(c2ccc(S(=O)(=O)N3CCCCC3)cc2NC(=O)C(C)Oc2ccc(F)cc2)CC1 (stereo unspecified) | i | i | -5 | i | i | -5.2*
CC(Oc1cccc(Cl)c1)C(=O)Nc1cc(S(=O)(=O)N2CCOCC2)ccc1N1CCCC1 (stereo unspecified) | i | i | -16 | i | i | -0.93
CCOc1ccccc1C(=O)NCC(=O)NCCSc1ccc(Br)cc1 | / | / | / | i | / | /
Cc1ccc(S(=O)(=O)Oc2ccccc2/C=N/O)cc1 | i | i | -5 | i | i | -6.9*
Cc1ccc(C(=O)C2(C)C3c4cc(Br)ccc4OC(=O)C32C(=O)c2ccco2)cc1 (stereo unspecified) | i | -7.7* | -7 | i | i | -0.33
CCn1c(/C=C/N(C)c2ccccc2)[n+](CC)c2ccc(Cl)cc21 | i | i | -22 | i | 13* | -1.7
O=C1N=C(N2CCC(Cc3ccccc3)CC2)S/C1=C/c1cn[nH]c1-c1ccccc1 | i | i | -8 | i | 9* | 2.1
C/C(=N\N(c1ccccc1)c1ccccc1)c1ccc(O)cc1 | i | i | -11 | i | i | -5.1*
COc1ccc(OC)c(Cc2nnc(CCC(=O)NCc3ccc(C)s3)o2)c1 | i | i | -10 | i | i | -0.13
O=c1[nH]c(SCc2nc3ccccc3c(=O)n2-c2ccccc2C(F)(F)F)nc2ccccc12 | i | -6.6* | -13 | i | i | -1.1
Cc1c(C(=O)OCC(=O)N2CC(=O)Nc3ccccc32)oc2ccc(Br)cc12 | i | i | 7.2* | i | i | 0.21
Cc1cc(C(=O)CCl)c(C)n1-c1cccc([N+](=O)[O-])c1 | 11* | i | -10 | i | i | -1.2
SMILES | KCNQ1 act | KCNK9 block | hERG rescue | KCNK3 inh | KCNQ1 block | Kir21 inh
O=C(N/N=C/c1cn(-c2ccccc2)nc1-c1ccc(F)cc1)c1ccc(Br)o1 | i | i | -12 | -8.7* | i | 1.5
CCOC(=O)NC(=S)Nc1ccc(C(C)(C)C)cc1Br | 22* | i | 11* | i | i | -0.77
N=c1c(C(=O)NCCN2CCOCC2)cc2c(=O)n3ccccc3nc2n1CCc1ccccc1 | i | i | -7 | i | i | 1.3
N#CCN=C(c1ccccc1)c1ccccc1 | / | / | / | i | / | /
S=c1[nH]c2cc(-c3ccccc3)ccc2o1 | 63* | i | 45* | i | i | 1.7
COc1ccc(C2CCCN2CC(O)COc2ccccc2C(C)C)cc1 (stereo unspecified) | i | i | -16 | i | i | -11*
CC(C)CNc1nc(Oc2ccc(=O)[nH]n2)nc(N2CCOCC2)n1 | i | i | -12 | i | i | 0.01
Cc1onc(-c2c(F)cccc2Cl)c1C(=O)c1ccc(F)cc1 | i | i | -10 | i | i | -4.8*
COc1ccc(CCC(C)NCc2ccc(Cl)c(Cl)c2)cc1 (stereo unspecified) | i | i | -16 | i | i | -4.5*
CC(C)(C)C1=CC=C(C(C)(C)C)C(=O)C1=O | i | i | -20 | / | 10* | 0.55
CN1CCN(CCCNC(=O)c2ccc(Cn3c(=S)[nH]c4ccc(Br)cc4c3=O)cc2)CC1 | i | i | -15 | i | i | 0.13
COc1cc(C2C(C#N)=C(N)Oc3cc(O)ccc32)cc2c1OCO2 (stereo unspecified) | i | i | -10 | i | i | -1.9
O=C1Nc2cc(C(=O)NCCN3CCCCCC3)ccc2S/C1=C\c1ccccc1 | i | i | -28 | i | i | -4.9*
CN(C)CCC(=O)N1c2ccccc2Sc2ccc(C(F)(F)F)cc21 | i | i | -14 | i | i | -0.69
CC(OC(=O)c1ccc([N+](=O)[O-])s1)C(=O)NC1CCCCC1C (stereo unspecified) | / | / | / | i | / | /
CC(=O)c1cccc(NC(=O)C(C)N2CCc3ccccc3C2)c1 (stereo unspecified) | i | i | -8 | i | i | -0.92
CCN(CC)CCNC(=O)c1ccc(CS(=O)(=O)c2ccccc2C)o1 | i | i | -5 | i | i | -0.11
Cc1cc(-c2nn(-c3ccccc3F)cc2CN2CCN(c3ccncc3)CC2)c(C)s1 | i | i | -19 | i | i | -4.5*
CN(Cc1ccccc1N1CCCC1)C(=O)c1cc2ccccc2o1 | / | / | / | -11* | / | /
CC(Nc1nc(-c2ccccc2F)nc2ccccc12)c1ccccc1 (stereo unspecified) | i | -7.5* | -8 | i | i | -0.54
CC(=O)NCC1(O)CCCC(C)C1 (stereo unspecified) | i | i | -6 | i | i | 0.3
Cc1ccc(NC(=O)CSc2n[nH]c(C)c2[N+](=O)[O-])cc1 | i | i | -5 | i | i | 0.87

Screening results as filed in PubChem.
